System: MS2 coat protein
Experiment: apparent Kd, MS2 coat protein; higher = weaker binding; RNA-MaP array; FMN 200 µM where present
Summary of the method: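 The apparent Kd comes from binding curves fitted cluster by cluster, filtered, and summarised as a median. Those curves followed SNAP-549-labelled MS2 coat protein from 0.7 or 1.5 nM, doubling to 3 µM, on Illumina sequencing-chip clusters where stalled E. coli RNA polymerase had transcribed the designs, without and then with constant ligand. The buffer was 100 mM Tris-HCl pH 7.5, 80 mM KCl, 4 mM MgCl2, BSA, DTT, yeast tRNA and Tween-20, and green signal was normalised to red-channel RNA signal and control-cluster median Fmax.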

[1] = designed as: OFF switch for flavin mononucleotide, no ligand
[2] = ligand present: flavin mononucleotide, designed as: OFF switch for flavin mononucleotide
[3] = designed as: ON switch for flavin mononucleotide, no ligand
[4] = ligand present: flavin mononucleotide, designed as: ON switch for flavin mononucleotide

| Sequence | apparent Kd [1] [nM] | apparent Kd [2] [nM] | apparent Kd [3] [nM] | apparent Kd [4] [nM] |
| --- | --- | --- | --- | --- |
| AUUCACCGAGGAUAUACAUGAGGAUCACCCAUGUAAAAGAAACGGUGCCAUCGGUCGUGUAGAAGGUGGUGUUA | 16.6 | 16.1 |  |  |
| GAUCAACAUGAGGAUCACCCAUGUGAGGAUAUGAUACUAUGUACUUCGGUACAUAGUAUCAGAAGGCAUGUGAA | 78.1 | 111 |  |  |
| AAGAUGCGGGUAGGAUAUGGGAAUUAAUAAAGACCAGAAGGACUGGUCACACAACAUGAGGAUCACCCAUGUGUGUGUAGUGAA | 12.4 | 10.9 |  |  |
| UAAUAAAACGAUCGGCGGUCCAUACAUGAGGAUCACCCAUGUAGAAGGCACUCUACAAAGUAGAGUGAGGAUAUACAAGAUCGA | 15 | 258 |  |  |
| GGAUAGGACAGAGGAUAUACGUGCUAGAGCUACUAGCAAAAUUUCCUCACAUGAGGAUCACCCAUGUAGAAGGCUGUCCUAUCG | 15.6 | 463 |  |  |
| GGUGGACAUGAGGAUCACCCAUGUGAGGAUAUCGGCUAUCUUGUCGCUGUCGGUUGCUCGAGAAGGCACAUUGU | 78.8 | 128 |  |  |
| AAGAAUAGAAAGAUUAAUAUGAAUACAUGAGGAUCACCCAUGUAGGAUAUCGACGUCAAUGACGUCGAGAAGGACAUAAAUAAU | 9.7 | 9.09 |  |  |
| GGCGAACAGGCUAACAUGAGGAUCACCCAUGUGGACUCAUGGUAGGAUAUCGGGAAGGAGGAAACCGAGAAGGGCCGGUGAGCC |  |  | 61 | 34.1 |
| GUUUUGGGAGGAUAUAUGUGGAUUAUUUUUGUAUGUUGUUUACAUGAGGAUCACCCAUGUAGAAGGUCUAGAGC | 102 | 211 |  |  |
| GGUCGUCAAGUCAGGAUAUCGUAUAGUAGAUAUAACGAGAAGGGACAUGAGGAUCACCCAUGUCGUCUCAUCAG | 19 | 29 |  |  |
| UGGUACUAGGGAGGAUAUGGGAAGAUACAUGAGGAUCACCCAUGUUUAAGAAUGCCGGGAGGCAACUAGAAGGCCCUAGUACCU |  |  | 478 | 21.2 |
| UGUAUACAUGAGGAUCACCCAUGUCAACGUAGUCGAGGAUAUGGGCAGCCGUGAGGCGUACUAGAAGGCGAAGAGG |  |  | 337 | 110 |
| UAAUCUCAGAUAGGAUAUAUAGGAUAAUUUAAGACCGAACAUGAGGAUCACCCAUGUGAUUAUUCGUAGAAGGAUCAAUGACCC |  |  | 78.3 | 76.2 |
| AGGUAGUCAGGAUAUUAGUGGUAGAGGGAUAACUUUAUUGUUGAGAAGGGACAUGAGGAUCACCCAUGUUUUGU | 26.3 | 32.5 |  |  |
| UUAUGGAUUACAGGAUAUGUUAGUUUUAAGUGUAUUGGUUAUUACUUAAUUACAGAAGGGUAUUACAUGAGGAUCACCCAUGUA |  |  | 16.4 | 11.8 |
| AUCAGCUCGUCAGGAUAUACGUCACUGCGUCAGCAGUGUGGGAAGAUCACAUGAGGAUCACCCAUGUAGAAGGGACGAGCUGAU | 635 | 20.4 |  |  |
| CCUCCUGCAAAGGAUAUCGCGCGGUGACGCUGUCGAGAAGGUUGUACAUGAGGAUCACCCAUGUGGUAUAAGAU | 202 | 472 |  |  |
| GUUGAUGGAGGAUAUACUGCAGUGAUUGGCAAGAAUCCAGCACAUGAGGAUCACCCAUGUAGAAGGCCAUAACA | 25.8 | 63.5 |  |  |
| GCGUAACAUGAGGAUCACCCAUGUACUCGAGAAAUCGAGUGUAGAAGGGUGACCGGUCGUUUGGCACAGGAUAUACACGCUGUG |  |  | 31.1 | 14.1 |
| AGCUACGUUUCGUAGCAGUGUCAUCGAGAAGGCCUUAUAACAUGAGGAUCACCCAUGUUUGCAUGGGAGGAUAUCGAUGAUACA |  |  | 20.1 | 5.63 |
| AUUUCAGUCAGAGGAUAUUGUUUAUCUCUAUUGCAAGAAGGCUGAUCUUACUACCCACUUAUGAAACAUGAGGAUCACCCAUGU |  |  | 20.8 | 16.8 |
| UUUUUUUUAUGAGGAUAUAUUUUACAUACAAAACAUGAGGAUCACCCAUGUGUUGUCCCAUGUUUAUAGAAGGCAUUUUUUUUU |  |  | 418 | 598 |
| AAUUGACACGUAGGAUAUCGCUCUAUUUUAACACGAGAAGGACGUACAUGAGGAUCACCCAUGUUUAAUGGUGUAGAUAAGUUG | 105 | 228 |  |  |

— the EternaBench riboswitch data
